Mdm2 MdmX PPI: inhibitors of human Mdm2-MdmX association, primary screen, cell-based, luminescence, split luciferase, SaOS-2, uHTS; 330,000 compounds, 3% hits; SaOS-2 split-luciferase Mdm2/MdmX complementation; inhibition, % at 8 µM; AID 485346, 2010; Protein Mdm4 (Homo sapiens) + E3 ubiquitin-protein ligase Mdm2 (Homo sapiens), …;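 active means inhibition of at least 50% at 8 µM in the primary screen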
SKKanGAS inh: S. pyogenes SKKanGAS growth inhibitors in kanamycin, primary screen, streptokinase expression inhibitor project, SKKanGAS strain, BacTiter-Glo luminescence; 6 h; inhibition, % at 7.5 µM; 300,000 compounds, 1.3% hits; AID 1662, 2009;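 active means mean replicate score, as percent of positive control median, at least 50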;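 further: strain carries kanamycin resistance gene driven by streptokinase promoter and grows in 40 µg/ml kanamycin; loss of luminescence reflects streptokinase promoter inhibition or plain growth inhibition; 0% = median of DMSO wells and 100% = positive control at its reference dose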
CSC inhib: cancer stem cell viability inhibitors, primary screen, luminescence | cancer stem cell-like cells viability | inhibition, % at 7.5 µM | 300,000 compounds, 1.1% hits; in the data active means inhibition above about 75%; tested in HMLE shEcad cells
aSyn 5UTR inh: MLPCN primary screen, SNCA 5' untranslated region; inhibition, % (tested at 7.5 µM); 300,000 compounds, 0.82% hits; alpha-synuclein 5'UTR reporter, inhibitor activity; in the data active means inhibition above about 60%;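 further: H4 neuroglioblastoma cells stably carrying SNCA 5'UTR luciferase fusion; 0% = DMSO wells and 100% = positive control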
T cruzi repl: inhibitors of intracellular T. cruzi growth, primary screen, luminescence, NIH3T3 host cells; 300,000 compounds, 1.4% hits; inhibition, % (test concentration not listed); AID 1885, 2009; T. cruzi beta-gal in NIH3T3, 90 h;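 active means mean inhibition across valid replicates above about 55%, limit read from the data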;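 further: signal also drops with host cell toxicity which is not excluded here; 0% = plate median of DMSO wells and 100% = zero luminescence signal; higher percent means less beta-gal luminescence so fewer parasites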
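Assay system: NIH/3T3 host cells with β-galactosidase reporter T. cruzi; input: 5,000 host fibroblasts per well; compound: single 50 nL compound addition per well in DMSO; timing: ≥90 h infection period, 3 h prior cell attachment; measured by: GalScreen β-gal luminescence, detergent lysis, 60 min; evaluation: percent inhibition of parasite-derived β-gal signal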
Mdm2 MdmX conf: Mdm2-MdmX complex disruptors, retested hits, confirmation, luminescence, single concentration | shares compounds with Mdm2 MdmX PPI | Mdm2-MdmX binding, luminescent assay | inhibition, % at 8 µM | 10,000 compounds, 55% hits | AID 489028, 2010; in the data active means inhibition above about 40%
FLuc counter: full-length luciferase signal inhibition, confirmation, counter-screen for Mdm2/MdmX interaction inhibitor project, cell-based, single concentration, SaOS-2; shares compounds with Mdm2 MdmX PPI; SaOS-2 full-length luciferase counterscreen, luminescence; inhibition, % at 8 µM; 6,200 compounds, 77% hits; AID 504607, 2011;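 active means mean inhibition at 8 µM reaching about 37%, which flags the compound as non-specific, limit read from the data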;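 further: p53-null SaOS-2 cells with luciferase driven by a doxycycline-inducible promoter; compound on cells about two nights before reading with doxycycline added after day one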
* = called active by the depositor; / = no result shown. This is a sample that favours compounds with a hit; in the whole collection about 5.4% have one here.

SMILES | Mdm2 MdmX PPI | SKKanGAS inh | CSC inhib | aSyn 5UTR inh | T cruzi repl | Mdm2 MdmX conf | FLuc counter
CC(C)NC(=O)CN1C(=O)c2cccc3cccc1c23 | 34.3 | 0.0 | -4.1 | 0.9 | 5.5 | / | /
COc1ccc(Cl)cc1NC(=O)COc1ccc(S(=O)(=O)N2CCOCC2)cc1C | 68.3* | 1.7 | -4.7 | -41.9 | -5.2 | 18.4 | /
CCC(C)NC(=S)Nc1ccc2nc(N3CCN(CC)CC3)cc(C)c2c1 (configuration not stated) | 51.7* | -10.7 | 41.9 | -94.7 | 23.7 | 36.1 | 60.6*
Cc1c(C(=O)OCC(C)C)[nH]c2c1C(=O)CC(c1ccco1)C2 (configuration not stated) | 75.1* | 5.8 | / | 69.9* | 17.4 | 54.3* | 76.6*
C/C(=N\NC(=O)c1ccncc1)c1cccs1 | -11.4 | 4.7 | -2.3 | -48.3 | -10.5 | / | /
O=C(CCc1nc2ccccc2c(=O)[nH]1)OCC(=O)N1CCc2ccccc21 | 9.3 | -17.5 | -2.7 | 10.4 | -12.1 | / | /
COc1ccc(/C=C/c2nc3ccccc3c(=O)o2)cc1 | 88.1* | 13.6 | 9.4 | 101.5* | -6.5 | 83.8* | 63.2*
COc1ccccc1NC(=O)CNC(c1ccccc1)c1ccccc1 | -26.0 | 9.0 | 7.2 | 1.2 | 22.2 | / | /
CN1CCc2c(sc(NC(=O)C3CCCN3S(=O)(=O)c3ccc(Cl)s3)c2C(N)=O)C1 (configuration not stated) | 4.1 | -1.3 | -10.7 | -19.2 | 52.2 | / | /
COc1cccc(/C=C2\SC(=S)N(CCCC(=O)Nc3cc(C)on3)C2=O)c1 | 51.9* | 1.0 | 3.8 | 8.7 | -4.3 | 57.9* | 70.0*
O=C(CNc1ccc(F)cc1)N/N=C/c1c(O)ccc2ccccc12 | 72.1* | 96.2* | 34.9 | 58.5 | 15.7 | 77.0* | 27.9
CN(C)C(CNC(=O)CNC(=O)Cc1cccc2ccccc12)c1ccccc1 (configuration not stated) | -1.6 | -1.5 | -12.9 | 4.1 | 4.9 | / | /
CC(=O)c1cccc(NC(=O)CSc2nnc(C(C)N(C)C)n2Cc2ccccc2)c1 (configuration not stated) | -3.0 | 2.4 | 11.9 | -0.4 | 4.8 | / | /
CC(=O)NC(c1cccs1)c1cc(F)c2cccnc2c1O (configuration not stated) | 62.7* | / | 50.6 | / | / | 66.8* | 30.4
CCO[C@H]1OC(C(=O)NCc2nc3ccccc3[nH]2)=C[C@@H](C2CC2)[C@@H]1CCCO | 53.4* | -1.3 | 58.6 | 79.9* | -19.8 | 72.5* | 68.7*
CN(C)CCCN(C(=O)c1cc(-c2cccs2)nc2ccccc12)c1nc2ccc(F)cc2s1 | 100.3* | 10.7 | 102.9* | 98.9* | 29.8 | 56.6* | 67.5*
C[C@@H]1CN([C@H](C)CO)C(=O)c2cc(NC(=O)Nc3ccc(C(F)(F)F)cc3)ccc2O[C@H]1CN(C)Cc1ccc(Cl)c(Cl)c1 | 98.4* | / | / | / | / | 47.0* | 19.6
CCN1CCN(CCCNC(=O)c2ccc3c(Cl)c4c(nc3c2)CCCC4)CC1 | 73.2* | -8.0 | -3.4 | -35.3 | 6.9 | 46.4* | 43.5*
CCn1c(=S)sc2c(=O)n(CC(=O)Nc3ccc(OC)c(Cl)c3)c(C)nc21 | 17.8 | 0.1 | 0.4 | 13.1 | -4.0 | / | /
COc1ccccc1OCc1nc(C#N)c(NCCCn2ccnc2)o1 | 8.2 | 2.6 | 5.6 | 12.1 | -8.0 | / | /
CCOc1ccccc1C(=O)N/N=C/c1coc2ccc(Cl)cc2c1=O | 82.1* | / | -5.1 | / | / | 85.2* | 21.9
O=C(C[C@@H]1C/C=C\C[C@H](NC(=O)OCC2c3ccccc3-c3ccccc32)C(=O)OC[C@H]2CCCN2C1=O)NCCO | 9.8 | / | / | / | / | / | /
CCc1ccc(C2NC(=S)NC3=C2C(=O)CC(C)(C)C3)cc1 (configuration not stated) | 36.0 | -8.5 | -1.8 | -2.3 | -7.3 | / | /
CN(Cc1ccccc1)C(=O)CN(c1ccc(F)cc1)S(=O)(=O)c1ccc2c(c1)OCCO2 | -1.8 | 9.6 | 6.9 | 11.6 | 13.5 | / | /
CS(=O)(=O)c1ccc(Cl)c(NC(=O)CSc2nnc(C3CC3)n2C2CC2)c1 | -13.0 | / | / | / | / | / | /
COc1ccc(NC(=S)NCc2ccc(F)cc2)cc1 | 6.9 | 0.8 | -8.3 | -5.5 | 3.9 | / | /
CCN1C(=O)[C@H]2[C@@H](c3ccc(-c4ccc(Cl)c(Cl)c4)c(OC)c3)N3CCCC[C@@]3(C(=O)OC)[C@H]2C1=O | 65.8* | / | / | / | / | 12.9 | /
Cc1cccc2cc(C#N)c(N3CCN(C)CC3)nc12 | 53.7* | -5.1 | -11.8 | 12.2 | 27.3 | 6.9 | /

Bioassay records as filed in PubChem.
